Experimental data reported in the array DNA melting data of Ke et al. (doi:10.1101/2024.01.08.574731).

Columns and labels:
[1] = folding enthalpy; higher = less favourable; fluorescence melt of hairpins on a sequencing array, two-state fit; conditions: sodium 0.088 M
How it was run: (§1)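 Cy3 fluorescence of library hairpins on a sequenced MiSeq flow cell, with annealed Cy3 and quencher oligos, was imaged in 50 mM Na-HEPES pH 8.0, 25 mM NaCl in 2.5 °C steps up to 60 °C. Signals were normalised to pre-quench Cy3 and to control variants. Melting temperature and folding enthalpy came from bootstrapped two-state fits, inverse-variance combined over four replicates. Fitted temperatures were raised by 9.35 °C to match UV melts.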

[2] = melting temperature; fluorescence melt of hairpins on a sequencing array, two-state fit, raised by 9.35 °C to match UV melts; conditions: sodium 0.088 M
How it was run: as §1

Sequence | folding enthalpy [1] [kcal/mol] | Tm [2] [°C]
GGTTTGGGAAACCAAATC (.(((((....))))).) | -31.1 | 44.5
GAACGCGAAAGCGTATTC ((((((....)))..))) | -7.69 | 35.8
GGGATCGAAAGATCGCCC ((((((....)))..))) | -15.3 | 47.2
GATCCAGGAGTGGATC ((((((....)))))) | -36.7 | 52.5
GAAGATGGAAACATCTCC (.(((((....))))).) | -16.3 | 33.4
GCGTACGAAAGTAAACGC ((((((....)))..))) | -34.5 | 51.9
ATTCCGAAAGGAAT (((((....))))) | -20.8 | 52.4
GCTCCGCGAAAGCTGTGC ((.(.((....)).).)) | -14.9 | 41.2
GTGATGACGAAAGTCCAC (((..(((....)))))) | -18.4 | 35.1
GTGGAAGGAAACTTTCAC (((.(((....))).))) | -33 | 43.2
GGTCCCGAAAGGGGCACC ((((((....)))..))) | -11.3 | 50.7
GTTAGCCGAAAGGCAAAC (((.(((....))).))) | -18.1 | 48.6
GGTATCGAAAGATAACC ((((((....))).))) | -21.5 | 40.8
GATCTAGTCTAGATC ((((((...)))))) | -34.2 | 41.1
GTAGGAGGAAACTCCCAC ((.((((....)))).)) | -16.4 | 30.9
GCCGAGGGAAACCTTGGC (((.(((....))).))) | -35.4 | 58.3
GATCGGACGGCCGATC ((((((....)))))) | -45.5 | 59.3
GATCTCGACTGAGATC ((((((....)))))) | -45.9 | 55.8
GGTACGGGAAACTGTACC (((((.(....).))))) | -34.3 | 50.9
GCTCTGCGAAAGCTCAGC (((..((....))..))) | -14.9 | 35.5
GCGATGAAAATCGC (((((....))))) | -31.7 | 61.6
GATCGGCCTCCCGATC ((((((....)))))) | -35 | 55.8
GACCCAGGAAACCAGGTC ((((..(....)..)))) | -24.3 | 34

Sequence | folding enthalpy [1] [kcal/mol] | Tm [2] [°C]
GATCTAAGTTTAGATC ((((((....)))))) | -30 | 41.9
GAGCGGCCGAAAGGCCTC (((..(((....)))))) | -6.54 | 28
GGTCCCGAAAGGGGAACC ((((((....)))..))) | -17.2 | 48.5
GTACGCGAAAGCGAATAC ((((((....)))..))) | -8.59 | 31.9
GCGAATCATCGC ((((....)))) | -23.6 | 47.6
AATACGAAAGTATT (((((....))))) | -15.3 | 44.8
GGTATTGGAAACGATACC (((((.(....).))))) | -33.4 | 44.4
GATCGTTTTACGATC ((((((...)))))) | -40.8 | 60.1
GATCGACAATTCGATC ((((((....)))))) | -42.5 | 49.2
GATCTGAGCACAGATC ((((((....)))))) | -29 | 49.5
GTTGTGGGAAACCACGAC ((.((((....)))).)) | -30.8 | 52.7
GTATGCGAAAGCAATAC ((((((....))).))) | -20.3 | 49.4
GGAGCTGGAAACAGTTCC (((.(((....))).))) | -37 | 50
GATTGACGAAAGTCGATC (((.(((....))).))) | -29.6 | 54.2
GCTGCTCCGAAAGGAAGC (((..(((....)))))) | -14.1 | 47
GATCGGGCAGCCGATC ((((((....)))))) | -40.3 | 59.3
CGGTCGGAAACGATCCG ((((((....))).))) | -43.2 | 50.5
GGCTCTGCGAAAGCAGCC (((..(((....)))))) | -9.66 | 40.6
GCAATGCGAAAGCAAGGC ((..(((....)))..)) | -18.7 | 43.7
GGAGTTGGAAACAGTTCC (((..((....))..))) | -13.4 | 35
GGCTTTCGAAAGAAGGCC (((.(((....))).))) | -40.9 | 56.7
GGTCGCGAAAGCGGAACC ((((((....)))..))) | -15.3 | 47.8
GGGGAACGAAAGTTACCC (((.(((....))).))) | -47.9 | 60.6

Sequence | folding enthalpy [1] [kcal/mol] | Tm [2] [°C]
GCAAAGCGAAAGCACTGC (((..((....))..))) | -13.7 | 37.7
GGGTTCGGAAACGGACTC (.((.((....)).)).) | -25.9 | 39.1
GGAAAGCGAAAGCTCTCC (((.(((....))).))) | -22.8 | 44
GCTACCGGAAACGGCAGC (((.(((....))).))) | -38.7 | 51.8
GATCGTGGAAACGTGATC ((((..(....)..)))) | -17.1 | 37.3
GCCCCGCGAAAGCACGGC (((..((....))..))) | -18.3 | 41.6
GATCCCACCAGGGATC ((((((....)))))) | -41.8 | 61.4
GTCGAGGGAAACTTCGAC (((((.(....).))))) | -42.6 | 49.6
GATCTCGGAAACGAGATC (((((((....))))))) | -45.5 | 64.3
GGGCTCGAAAGAGGCCCC ((((((....)))..))) | -12.3 | 67
GTGTGCCGAAAGGCTCAC (((.(((....))).))) | -31.5 | 61.2
GCGACCGAAAGGTACCGC ((((((....)))..))) | -21.9 | 47.2
GATCTTACAAAGATC ((((((...)))))) | -32.2 | 44.4
GAACCCGAAAGGGATTC ((((((....))).))) | -14.4 | 46.4
GATCAACCGGTTGATC ((((((....)))))) | -53.5 | 55.9
GTTCTAGAAATAGAAC ((((((....)))))) | -28.4 | 41.1
GATCTCGGGAGAGATC ((((((....)))))) | -41.6 | 63.2
GCTGAGCGAAAGCACCGC ((.(.((....)).).)) | -19 | 37.2
GTAGGACCGAAAGGTTAC (((..(((....)))))) | -12.7 | 28.5
TGCTGGAAACAGCA (((((....))))) | -19.4 | 53.1
GATCACGGATGTGATC ((((((....)))))) | -37.1 | 67.5
GCGCGGCGAAAGCCTCGC (((.(((....))).))) | -26.2 | 66.7
GTCCCGCGAAAGCGAGAC (((.(((....))).))) | -32.5 | 55.7
